{
  "source": "ChEMBL document CHEMBL5653630",
  "about": "“Activation of the p53-MDM4 regulatory axis defines the anti-tumour response to PRMT5 inhibition through its role in regulating cellular splicing” (Sci Rep, 2018)",
  "key": {"JeKo-1": {"system": "JeKo-1", "assay": "Induction of cell cycle arrest in human JeKo-1 cells assessed as increase in 2n cell population measured upto 5000 nM measured for 3 days by propidium iodide staining based flow cytometric analysis", "format": "functional", "conditions": "time 3.0 day"}, "MINO": {"system": "MINO", "assay": "Induction of cell cycle arrest in human MINO cells assessed as increase in 2n cell population measured upto 5000 nM measured for 3 days by propidium iodide staining based flow cytometric analysis", "format": "functional", "conditions": "time 3.0 day"}, "Z-138 [1]": {"system": "Z-138", "assay": "Antitumor activity against human Z138 cells xenografted in mouse assessed as reduction in tumor volume at 50 to 100 mg/kg, po BID measured for 10 days", "format": "functional, organism-based", "conditions": "dose 50-100 mg/kg, time 10.0 day"}, "Z-138 [2]": {"system": "Z-138", "assay": "In vivo inhibition of PRMT5 in human Z138 cells xenografted in mouse assessed as increase in SESN1 expression at 100 mg/kg, po BID measured for 7 days", "format": "functional, organism-based", "conditions": "time 7.0 day"}, "C-4-II": {"system": "C-4-II", "assay": "Antiproliferative activity against human C-4-II cells assessed as cell growth inhibition incubated for 10 days", "format": "functional", "conditions": "240 h, time 10 day", "in_short": "(§1)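 Cells kept in RPMI-1640 with 10% FBS, 2 mM L-alanyl-L-glutamine and 1 mM Na pyruvate (or a special medium) at 37°C, 5% CO2. Compound added 24 h after seeding, 10 concentrations in 3.16-fold dilution, 0.1% DMSO final. Medium replaced and cells re-dosed at 168 h; 240 h incubation. Nuclei fixed, dye-stained and imaged. gIC50 = growth midway between untreated and time-zero cell counts, from a 4-parameter fit.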"}, "BV-173": {"system": "BV-173", "assay": "Antiproliferative activity against human BV-173 cells assessed as cell growth inhibition incubated for 10 days", "format": "functional", "conditions": "BV-173, 240 h, time 10 day", "in_short": "as §1"}, "DLD-1": {"system": "DLD-1", "assay": "Antiproliferative activity against human DLD-1 cells assessed as cell growth inhibition incubated for 10 days", "format": "functional", "conditions": "DLD-1, 240 h, time 10 day", "in_short": "(§2)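 Outsourced panel run in 384-well plates. Cells were grown in RPMI-1640/10% FBS or a special medium at 37°C, 5% CO2. Compound was added 24 h after seeding as a 10-point, 3.16-fold series in 0.1% DMSO. Medium was refreshed and cells re-dosed at 168 h, with a time-zero plate kept. At 240 h cells were fixed, nuclei stained and imaged. gIC50 is growth midway between untreated and time zero, from a 4-parameter fit.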"}, "SW1417": {"system": "SW1417", "assay": "Antiproliferative activity against human SW1417 cells assessed as cell growth inhibition incubated for 10 days", "format": "functional", "conditions": "SW1417, 240 h, time 10 day"}, "SR": {"system": "SR", "assay": "Antiproliferative activity against human SR cells assessed as cell growth inhibition incubated for 10 days", "format": "functional", "conditions": "240 h, time 10 day"}, "[3]": {"system": "KATO III stomach cancer cell line", "assay": "Antiproliferative activity against human KATO III stomach cancer cell line assessed as cell growth inhibition incubated for 10 days", "format": "functional", "conditions": "240 h, time 10 day", "in_short": "(§3)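 Eurofins-panel 10-day assay in 384-well plates. Cells grown in RPMI-1640 with 10% FBS, 2 mM L-alanyl-L-glutamine and 1mM Na pyruvate, or a special medium, at 37°C in 5% CO₂. Compound added 24 h after seeding, 10-point 3.16-fold series in 0.1% DMSO. Medium replaced and compound re-dosed at 168 h. Nuclei fixed and stained after 240 h, then imaged to give a relative cell count. gIC50 is the concentration giving growth midway between untreated and time-zero counts, from a 4-parameter fit.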"}, "T98G": {"system": "T98G", "assay": "Antiproliferative activity against human T98G cells assessed as cell growth inhibition incubated for 10 days", "format": "functional", "conditions": "240 h, time 10 day"}, "SW1463": {"system": "SW1463", "assay": "Antiproliferative activity against human SW1463 cells assessed as cell growth inhibition incubated for 10 days", "format": "functional", "conditions": "SW1463, 240 h, time 10 day"}, "FaDu": {"system": "FaDu", "assay": "Antiproliferative activity against human FaDu cells assessed as cell growth inhibition incubated for 10 days", "format": "functional", "conditions": "240 h, time 10 day", "in_short": "as §2"}, "SH-4": {"system": "SH-4", "assay": "Antiproliferative activity against human SH-4 cells assessed as cell growth inhibition incubated for 10 days", "format": "functional", "conditions": "SH-4, 240 h, time 10 day"}, "[4]": {"assay": "Antiproliferative activity against human A7 cells assessed as cell growth inhibition incubated for 10 days", "format": "functional", "conditions": "A7, 240 h, time 10 day", "in_short": "as §1"}, "C32": {"system": "C32", "assay": "Antiproliferative activity against human C32 cells assessed as cell growth inhibition incubated for 10 days", "format": "functional", "conditions": "C32, 240 h, time 10 day", "in_short": "as §1"}, "A101D": {"system": "A101D", "assay": "Antiproliferative activity against human A101D cells assessed as cell growth inhibition incubated for 10 days", "format": "functional", "conditions": "240 h, time 10 day", "in_short": "as §1"}, "BE(2)-C": {"system": "BE(2)-C", "assay": "Antiproliferative activity against human BE2C cells assessed as cell growth inhibition incubated for 10 days", "format": "functional", "conditions": "240 h, time 10 day", "in_short": "as §1"}, "BPH-1": {"system": "BPH-1", "assay": "Antiproliferative activity against human BPH-1 cells assessed as cell growth inhibition incubated for 10 days", "format": "functional", "conditions": "BPH-1, 240 h, time 10 day", "in_short": "as §1"}, "A-427": {"system": "A-427", "assay": "Antiproliferative activity against human A-427 cells assessed as cell growth inhibition incubated for 10 days", "format": "functional", "conditions": "A-427, 240 h, time 10 day", "in_short": "as §1"}, "BXPC-3": {"system": "BXPC-3", "assay": "Antiproliferative activity against human BXPC-3 cells assessed as cell growth inhibition incubated for 10 days", "format": "functional", "conditions": "BXPC-3, 240 h, time 10 day", "in_short": "as §1"}, "PC-3": {"system": "PC-3", "assay": "Antiproliferative activity against human PC-3 cells assessed as cell growth inhibition incubated for 10 days", "format": "functional", "conditions": "PC-3, 240 h, time 10 day"}, "[5]": {"assay": "Antiproliferative activity against human BM-1604 cells assessed as cell growth inhibition incubated for 10 days", "format": "functional", "conditions": "BM-1604, 240 h, time 10 day", "in_short": "as §1"}, "CWR22R": {"system": "CWR22R", "assay": "Antiproliferative activity against human 22Rv1 cells assessed as cell growth inhibition incubated for 10 days", "format": "functional", "conditions": "22Rv1, 240 h, time 10 day", "in_short": "as §1"}, "MES-SA": {"system": "MES-SA", "assay": "Antiproliferative activity against human MES-SA cells assessed as cell growth inhibition incubated for 10 days", "format": "functional", "conditions": "240 h, time 10 day"}, "HT-1080": {"system": "HT-1080", "assay": "Antiproliferative activity against human HT-1080 cells assessed as cell growth inhibition incubated for 10 days", "format": "functional", "conditions": "HT-1080, 240 h, time 10 day", "in_short": "as §2"}, "[6]": {"assay": "Antiproliferative activity against human KHOS-240S cells assessed as cell growth inhibition incubated for 10 days", "format": "functional", "conditions": "240 h, time 10 day", "in_short": "as §3"}, "DMS-53": {"system": "DMS-53", "assay": "Antiproliferative activity against human DMS-53 cells assessed as cell growth inhibition incubated for 10 days", "format": "functional", "conditions": "DMS-53, 240 h, time 10 day", "in_short": "as §2"}, "SHP77": {"system": "SHP77", "assay": "Antiproliferative activity against human SHP77 cells assessed as cell growth inhibition incubated for 10 days", "format": "functional", "conditions": "SHP77, 240 h, time 10 day"}, "SW 954": {"system": "SW 954", "assay": "Antiproliferative activity against human SW 954 cells assessed as cell growth inhibition incubated for 10 days", "format": "functional", "conditions": "SW 954, 240 h, time 10 day"}, "[7]": {"molecular_target": "Protein arginine N-methyltransferase 5 (Homo sapiens) (UniProt O14744)", "sequence (O14744 whole entry)": "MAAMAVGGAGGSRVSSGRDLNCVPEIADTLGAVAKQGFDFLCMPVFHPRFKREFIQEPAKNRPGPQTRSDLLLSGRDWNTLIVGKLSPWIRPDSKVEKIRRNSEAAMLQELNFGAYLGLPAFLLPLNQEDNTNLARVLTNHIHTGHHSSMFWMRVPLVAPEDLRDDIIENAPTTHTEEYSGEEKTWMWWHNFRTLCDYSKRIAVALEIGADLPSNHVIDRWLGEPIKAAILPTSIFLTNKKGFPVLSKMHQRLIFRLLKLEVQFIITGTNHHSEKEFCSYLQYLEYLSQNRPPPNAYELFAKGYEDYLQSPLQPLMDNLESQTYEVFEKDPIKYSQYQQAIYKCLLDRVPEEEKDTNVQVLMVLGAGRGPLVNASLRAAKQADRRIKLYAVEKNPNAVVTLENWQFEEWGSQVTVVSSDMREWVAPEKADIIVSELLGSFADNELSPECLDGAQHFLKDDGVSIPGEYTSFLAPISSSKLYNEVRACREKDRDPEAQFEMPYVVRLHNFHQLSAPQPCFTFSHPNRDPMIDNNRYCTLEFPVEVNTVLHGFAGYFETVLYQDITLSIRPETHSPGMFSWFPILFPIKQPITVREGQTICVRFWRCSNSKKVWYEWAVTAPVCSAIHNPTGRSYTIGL", "assay": "Inhibition of PRMT5 in human Z138 cells assessed as full length MDM4 splicing at 200 to 1000 nM incubated for 3 days by RT-PCR analysis", "format": "cell-based", "conditions": "dose 200-1000 nM, time 3.0 day"}, "[8]": {"molecular_target": "Protein arginine N-methyltransferase 5 (Homo sapiens) (UniProt O14744)", "assay": "Inhibition of PRMT5 in human Z138 cells expressing full length MDM4 at 1 to 100000 nM incubated for 3 to 6 days", "format": "cell-based", "conditions": "dose 1-100000 nM, time 3-6 day"}, "[9]": {"molecular_target": "Protein arginine N-methyltransferase 5 (Homo sapiens) (UniProt O14744)", "assay": "Inhibition of PRMT5 in human Z138 cells expressing full length MDM4 assessed as effect on p53 level at 1 uM incubated for 4 days by Western blot analysis", "format": "cell-based", "conditions": "time 4.0 day"}, "[10]": {"molecular_target": "Protein arginine N-methyltransferase 5 (Homo sapiens) (UniProt O14744)", "assay": "Inhibition of PRMT5 in p53 knockout human Z138 cells effect on p21 expression at 500 nM incubated for 3 to 11 days by Western blot analysis", "format": "cell-based", "conditions": "time 3-11 day"}},
  "note": "Calls of active or inactive are those of the source. The rule behind the calls is not given here.",
  "data": [
    {"compound": "CC(=O)N1CCC(Nc2cc(C(=O)NC[C@H](O)CN3CCc4ccccc4C3)ncn2)CC1", "note": "[PEMRAMETOSTAT]", "values": [
      {"measurement": "Activity", "setting": "JeKo-1", "value": "inactive"},
      {"measurement": "Activity", "setting": "MINO", "value": "inactive"},
      {"measurement": "Activity", "setting": "Z-138 [1]", "value": "Active"},
      {"measurement": "inhibition", "setting": "Z-138 [2]", "value": "Active"}
    ]},
    {"compound": "O=C(NC[C@H](O)CN1CCc2ccccc2C1)c1ccnc(NC2CCC2)c1", "values": [
      {"measurement": "GI50", "setting": "C-4-II", "value": 266, "unit": "nM"},
      {"measurement": "GI50", "setting": "BV-173", "value": 10.6, "unit": "nM"},
      {"measurement": "GI50", "setting": "DLD-1", "value": 134, "unit": "nM"},
      {"measurement": "GI50", "setting": "SW1417", "value": 773, "unit": "nM"},
      {"measurement": "GI50", "setting": "SR", "value": 275, "unit": "nM"},
      {"measurement": "GI50", "setting": "[3]", "value": 16.7, "unit": "nM"},
      {"measurement": "GI50", "setting": "T98G", "value": 27.3, "unit": "nM"},
      {"measurement": "GI50", "setting": "SW1463", "value": 770, "unit": "nM"},
      {"measurement": "GI50", "setting": "FaDu", "value": 15.4, "unit": "nM"},
      {"measurement": "GI50", "setting": "SH-4", "value": 75.2, "unit": "nM"},
      {"measurement": "GI50", "setting": "[4]", "value": 36.7, "unit": "nM"},
      {"measurement": "GI50", "setting": "C32", "value": 14.1, "unit": "nM"},
      {"measurement": "GI50", "setting": "A101D", "value": 190, "unit": "nM"},
      {"measurement": "GI50", "setting": "BE(2)-C", "value": 803, "unit": "nM"},
      {"measurement": "GI50", "setting": "BPH-1", "value": 718, "unit": "nM"},
      {"measurement": "GI50", "setting": "A-427", "value": 130, "unit": "nM"},
      {"measurement": "GI50", "setting": "BXPC-3", "value": 160, "unit": "nM"},
      {"measurement": "GI50", "setting": "PC-3", "value": 873, "unit": "nM"},
      {"measurement": "GI50", "setting": "[5]", "value": 142, "unit": "nM"},
      {"measurement": "GI50", "setting": "CWR22R", "value": 2480, "unit": "nM"},
      {"measurement": "GI50", "setting": "MES-SA", "value": 72, "unit": "nM"},
      {"measurement": "GI50", "setting": "HT-1080", "value": 53.5, "unit": "nM"},
      {"measurement": "GI50", "setting": "[6]", "value": 124, "unit": "nM"},
      {"measurement": "GI50", "setting": "DMS-53", "value": 106, "unit": "nM"},
      {"measurement": "GI50", "setting": "SHP77", "value": 152, "unit": "nM"},
      {"measurement": "GI50", "setting": "SW 954", "value": 10000, "unit": "nM"},
      {"measurement": "inhibition", "setting": "[7]", "value": "Active"},
      {"measurement": "inhibition", "setting": "[8]", "value": "inactive"},
      {"measurement": "inhibition", "setting": "[9]", "value": "inactive"},
      {"measurement": "inhibition", "setting": "[10]", "value": "inactive"}
    ]}
  ]
}
